SIRT5 inh – inhibitors of human sirtuin-5 desuccinylase | actives 1.1% (n = 330,000) | inhibition, % at 15 µM | AID 652115 | Purified SirT5, succinyl-peptide AMC, trypsin-coupled fluorescence | Q9NXA8; in the data active = inhibition above about 15%; inconclusive = no clear call, values can overlap the other calls
DENV2 CPE rescue – DENV2-induced cell death inhibition; actives 1.7% (n = 350,000); DENV2-infected cells, cytopathic effect rescue, plate reader; AID 651640; CPE inhibition, % at 9.99 µM; in the data active = CPE inhibition above about 20%, passing the limit was not always enough; inconclusive = no clear call, values can overlap the other calls; tested in BHK-21 cells
E-sel inducer – induces E-selectin expression in human endothelial cells; P16581; HUVEC E-selectin immunofluorescence imaging; normalized: neutral wells 0, TNF-alpha wells 100; activation, % at 7.58 µM; actives 0.37% (n = 260,000); AID 686992;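 active = mean E-selectin-positive cell signal at least 10% of the positive control, reached in at least 60% of replicates, without over 20% cell loss; inconclusive = no rule given, readout overlaps actives, possibly toxicity-flagged; inactive = the rest, including those meeting only one limit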
Target sequence (P16581 whole entry, looked up): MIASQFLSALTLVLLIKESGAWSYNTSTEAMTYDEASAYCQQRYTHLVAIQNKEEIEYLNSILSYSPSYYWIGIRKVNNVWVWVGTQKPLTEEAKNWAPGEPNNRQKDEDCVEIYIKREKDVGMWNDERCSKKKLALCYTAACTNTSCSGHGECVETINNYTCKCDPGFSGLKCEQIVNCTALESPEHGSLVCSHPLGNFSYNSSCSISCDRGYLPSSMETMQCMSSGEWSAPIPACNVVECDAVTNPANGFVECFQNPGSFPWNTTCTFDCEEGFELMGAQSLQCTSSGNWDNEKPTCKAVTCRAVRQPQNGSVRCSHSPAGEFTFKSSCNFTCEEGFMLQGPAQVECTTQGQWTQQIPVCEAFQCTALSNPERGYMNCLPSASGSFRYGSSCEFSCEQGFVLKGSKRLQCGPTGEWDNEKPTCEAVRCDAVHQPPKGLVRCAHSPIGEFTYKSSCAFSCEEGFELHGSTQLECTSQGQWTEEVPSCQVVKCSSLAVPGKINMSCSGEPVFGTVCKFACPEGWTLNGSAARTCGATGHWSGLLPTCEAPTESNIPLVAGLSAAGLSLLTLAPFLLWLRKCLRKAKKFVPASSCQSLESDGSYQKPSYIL
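Test system: HUVEC; input: 3,000 HUVEC/well; measured by: immunofluorescence imaging; read-out: % PE-positive cells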
ERAP1 inh – ERAP1 (human) enzyme inhibition; Q9NZ08; recombinant ERAP1, Leu-AMC fluorescence, 60 min; inhibition, % at 10.7 µM; actives 0.15% (n = 340,000); AID 652197;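 active = mean replicate inhibition of at least 30%, or all replicates individually reaching that 30% level; inactive = mean below 30% and not every replicate reaching it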
PglD DTNB – inhibitors of Campylobacter jejuni PglD acetyltransferase. purified PglD enzyme, DTNB colorimetric CoA detection. actives 0.098% (n = 360,000). inhibition, % at 12.5 µM; in the data active = inhibition above about 16%, passing the limit was not always enough; inconclusive = no clear call, values can overlap the other calls
A number is an active result; i = inactive; ? = inconclusive; nt = not tested or not shown; + = active, no number; ! = a repeat was not active. Sampled rows, rich in hits. Any-hit rate of the full collection: about 2.5%.

SMILES	SIRT5 inh	DENV2 CPE rescue	E-sel inducer	ERAP1 inh	PglD DTNB
Cc1cccc(NS(=O)(=O)c2ccc(C(=O)NCC3CCCO3)cc2)c1C (stereo not drawn)	i	i	i	i	i
O=C(NCc1cccnc1)c1nc(-c2ccc(C(F)(F)F)cc2)no1	i	i	i	i	nt
C[C@H]1CN([C@@H](C)CO)C(=O)c2cc(NC(=O)CCCN(C)C)ccc2O[C@@H]1CN(C)S(=O)(=O)c1ccc(Cl)cc1	i	+	i	i	i
CN1C(=O)c2cc(NC(=O)c3ccc(F)cc3)ccc2OC[C@H]2O[C@H](CC(=O)O)CC[C@H]21	i	35	i	i	i
CN(c1ccc(C(=O)NCc2ccccn2)cc1)S(=O)(=O)c1ccc(Cl)cc1	i	?	i	i	i
Cc1cccc(-c2ccc([C@H]3[C@H](CO)N4CCCCN(C(=O)c5ccncc5)C[C@@H]34)cc2)c1	nt	i	i	nt	i
C[C@@H]1CN([C@@H](C)CO)S(=O)(=O)c2ccc(C#CC3CC3)cc2O[C@@H]1CN(C)C(=O)c1cccc(F)c1	22.9	i	i	i	i
CC1(C)Cc2ccccc2-c2nc3n(c(=O)c21)CCS3	i	i	77	i	nt
Cc1ccc(S(=O)(=O)N(C)C[C@H]2Oc3c(NC(=O)Nc4ccc5c(c4)OCO5)cccc3C(=O)N([C@H](C)CO)C[C@H]2C)cc1	i	i	i	i	i
CC1CCN(C(=O)c2cc(S(=O)(=O)N3CCCCC3)c[nH]2)CC1	i	i	i	i	i
COc1ccccc1CN1[C@@H]2CN(C(=O)c3ccncc3)c3ccccc3[C@@H]2[C@@H]1CO	i	i	i	i	i
C[C@@H]1CCCCO[C@@H](CN(C)Cc2ccc(C(=O)O)cc2)[C@H](C)CN([C@@H](C)CO)C(=O)c2cc(NC(=O)CCCN(C)C)ccc2O1	i	38	i	i	i
O=c1nc(N2CCCC2)nc(Nc2ccccc2)[nH]1	i	nt	nt	i	i
O=C(O)c1ccc(NC2=C/C(=N/S(=O)(=O)c3cccs3)c3ccccc3C2=O)cc1	20	?	i	i	i
CCCNC(=O)C(Cc1cccc(OC)c1)NC(=O)c1ccc(C(C)(C)C)cc1 (stereo not drawn)	nt	nt	i	nt	i
Cc1ccc(S(=O)(=O)N(C)C[C@@H]2Oc3c(NC(=O)Nc4ccc5c(c4)OCO5)cccc3C(=O)N([C@H](C)CO)C[C@@H]2C)cc1	15	i	i	i	i
CC(C)NC(=O)Nc1ccc2c(c1)CC(=O)N([C@@H](C)CO)C[C@@H](C)[C@@H](CN(C)Cc1ccc(Oc3ccccc3)cc1)O2	i	i	i	i	i
COc1cccc(-c2ccc3n(c2=O)C[C@H]2[C@H](CO)[C@@H](C(=O)NCC4CC4)[C@@H]3N2S(C)(=O)=O)c1	i	i	i	i	i
CO[C@@H]1CN(C)C(=O)c2cc(NC(=O)c3ccccc3F)ccc2OC[C@H](C)N(CC2CC2)C[C@@H]1C	i	43	i	i	i
CC(Nc1ccc(F)cc1)=[N+](C)CCNS(=O)(=O)c1ccc(Cl)cc1	i	i	nt	39	i
CO[C@H]1CN(C)C(=O)c2ccc(NC(=O)Nc3ccc(C(F)(F)F)cc3)cc2OC[C@H](C)NC[C@H]1C	15.2	i	i	i	i
CNC(=O)c1cc(Cl)c(OC)c(OC)c1	i	i	i	i	i
COC(=O)C[C@H]1CC[C@@H]2[C@@H](COc3ccc(NC(=O)c4cccc(Cl)c4)cc3C(=O)N2C)O1	16	i	i	i	i
CSc1nc(SCC(=O)O)c2sc3nc(-c4ccccc4)c4c(c3c2n1)CCC4	19	i	nt	i	i
C[C@@H]1CCCCO[C@@H](CN(C)C(=O)Nc2cccc3ccccc23)[C@H](C)CN([C@@H](C)CO)C(=O)c2cc(NC(=O)c3ccccc3)ccc2O1	17	i	nt	i	i
SMILES	SIRT5 inh	DENV2 CPE rescue	E-sel inducer	ERAP1 inh	PglD DTNB
CC(C)CN(C(=O)CSc1nnc(-c2cccs2)n1N)c1c(N)n(Cc2ccccc2)c(=O)[nH]c1=O	i	i	i	i	nt
CN(C)CCNC(=O)c1cccc(S(=O)(=O)Nc2ccccc2F)c1	30	i	nt	i	nt
Cn1c(SCc2nc(-c3ccc(Cl)cc3)no2)nnc1-c1cccs1	33	nt	nt	i	i
O=[N+]([O-])c1c(NCCCO)cc(N2CCCCCC2)c2nonc12	i	37	i	i	i
Cc1ccc(S(=O)(=O)Nc2ccc3c(c2)C(=O)N([C@H](C)CO)C[C@H](C)[C@H](CN(C)S(=O)(=O)c2ccc(F)cc2)OCCCC[C@H](C)O3)cc1	17.0	i	i	i	i
Nc1nnnn1/N=C/c1ccccc1O	i	i	i	i	nt
Cc1ccc(S(=O)(=O)N2CC[C@@H]3[C@H](CO)Nc4ccc(-c5ccccc5F)cc4[C@@H]32)cc1	i	147	i	i	i
COc1ccccc1NC(=O)COC(=O)c1[nH]c(=O)[nH]c(=O)c1N	17	i	nt	i	i
CCC(C)NC(=O)CC(NS(=O)(=O)c1ccc(C)cc1)c1ccc(OC)cc1 (stereo not drawn)	nt	nt	i	nt	nt
COC(=O)CCCC1=CC2=CC(=O)C(C)(OC(=O)c3cccs3)C(=O)C2=CN1CCc1ccccn1 (stereo not drawn)	i	24	i	i	i
Cc1nn(-c2nc3ccccc3[nH]2)c(N)c1-c1ccccc1	nt	nt	nt	nt	i
CCOC1=C2CN(S(=O)(=O)c3ccc(C)cc3)C(c3cccc(Cl)c3)CC2N(S(=O)(=O)c2ccc(Cl)cc2)C(c2ccccc2)C1 (stereo not drawn)	i	32	i	i	nt
CC[n+]1c(C)n(C)c2cc(S(=O)(=O)N(C)C)ccc21	i	i	nt	51	nt
CCOC(=O)N1CCN(CC(O)COc2ccccc2[N+](=O)[O-])CC1 (stereo not drawn)	i	i	nt	i	i
C[C@H]1CN([C@@H](C)CO)C(=O)c2cccc(NC(=O)Nc3ccc(C(F)(F)F)cc3)c2O[C@@H]1CN(C)C(=O)Nc1ccc(F)cc1	i	i	i	i	i
C[C@@H]1CN([C@@H](C)CO)C(=O)c2cccc(N(C)C)c2O[C@H]1CN(C)Cc1ccc(Oc2ccccc2)cc1	nt	i	nt	i	i
C=CCNC(=O)[C@H]1[C@@H]2C(=O)O[C@@H](c3ccccc3)[C@@H](c3ccccc3)N2[C@@H](c2ccc(O)cc2)[C@]12C(=O)Nc1ccc(C#Cc3ccc(OC)cc3)cc12	i	i	nt	i	i
C[C@H]1CN([C@@H](C)CO)C(=O)c2cc(NC(=O)Nc3ccc4c(c3)OCO4)ccc2O[C@@H]1CN(C)C(=O)NC1CCCCC1	16	?	i	i	i
CCC(=O)Nc1ccc2c(c1)C(=O)N(C)[C@H]1CC[C@@H](CC(=O)NC3Cc4ccccc4C3)O[C@H]1CO2	i	i	i	i	i
Cc1noc(C)c1NC(=O)N(C)C[C@H]1OCc2cn(nn2)CCCC(=O)N([C@H](C)CO)C[C@H]1C	nt	nt	i	nt	nt
CC1CN(Cc2cc(=O)oc3cc(O)c(Cl)cc23)CC(C)O1 (stereo not drawn)	i	i	nt	60	i
C[C@H](CO)N1C[C@H](C)[C@@H](CN(C)CC2CCCCC2)Oc2c(NC(=O)C3CC3)cccc2C1=O	i	i	i	i	i
CCOC(=O)C1=C(C)N(CCCCCC(=O)O)C(=O)NC1c1cccc([N+](=O)[O-])c1 (stereo not drawn)	nt	i	i	i	i
COCC(=O)N1C[C@@H]2[C@H](c3ccccc31)[C@@H](CO)N2C(=O)c1ccccc1F	i	41	i	i	i
COc1cc(C2CC(C(F)(F)F)n3ncc(C(=O)O)c3N2)cc(OC)c1OC (stereo not drawn)	nt	nt	i	nt	nt
C[C@H](CO)N1C[C@H](C)[C@H](CN(C)S(C)(=O)=O)Oc2ccc(NC(=O)Nc3ccccc3)cc2C1=O	i	i	i	i	i

Screens from PubChem BioAssay.
